# Data from ChEMBL document CHEMBL1146117, “Inhibitors of human mitotic kinesin Eg5: characterization of the 4-phenyl-tetrahydroisoquinoline lead series” (Bioorg Med Chem Lett, 2006).
# How the values were obtained:
# [1] = target: T1, Kinesin-like protein KIF11 (Homo sapiens, UniProt P52732); assay: Inhibition of Eg5 by ATPase assay; type: functional
# T1 sequence (P52732 whole entry): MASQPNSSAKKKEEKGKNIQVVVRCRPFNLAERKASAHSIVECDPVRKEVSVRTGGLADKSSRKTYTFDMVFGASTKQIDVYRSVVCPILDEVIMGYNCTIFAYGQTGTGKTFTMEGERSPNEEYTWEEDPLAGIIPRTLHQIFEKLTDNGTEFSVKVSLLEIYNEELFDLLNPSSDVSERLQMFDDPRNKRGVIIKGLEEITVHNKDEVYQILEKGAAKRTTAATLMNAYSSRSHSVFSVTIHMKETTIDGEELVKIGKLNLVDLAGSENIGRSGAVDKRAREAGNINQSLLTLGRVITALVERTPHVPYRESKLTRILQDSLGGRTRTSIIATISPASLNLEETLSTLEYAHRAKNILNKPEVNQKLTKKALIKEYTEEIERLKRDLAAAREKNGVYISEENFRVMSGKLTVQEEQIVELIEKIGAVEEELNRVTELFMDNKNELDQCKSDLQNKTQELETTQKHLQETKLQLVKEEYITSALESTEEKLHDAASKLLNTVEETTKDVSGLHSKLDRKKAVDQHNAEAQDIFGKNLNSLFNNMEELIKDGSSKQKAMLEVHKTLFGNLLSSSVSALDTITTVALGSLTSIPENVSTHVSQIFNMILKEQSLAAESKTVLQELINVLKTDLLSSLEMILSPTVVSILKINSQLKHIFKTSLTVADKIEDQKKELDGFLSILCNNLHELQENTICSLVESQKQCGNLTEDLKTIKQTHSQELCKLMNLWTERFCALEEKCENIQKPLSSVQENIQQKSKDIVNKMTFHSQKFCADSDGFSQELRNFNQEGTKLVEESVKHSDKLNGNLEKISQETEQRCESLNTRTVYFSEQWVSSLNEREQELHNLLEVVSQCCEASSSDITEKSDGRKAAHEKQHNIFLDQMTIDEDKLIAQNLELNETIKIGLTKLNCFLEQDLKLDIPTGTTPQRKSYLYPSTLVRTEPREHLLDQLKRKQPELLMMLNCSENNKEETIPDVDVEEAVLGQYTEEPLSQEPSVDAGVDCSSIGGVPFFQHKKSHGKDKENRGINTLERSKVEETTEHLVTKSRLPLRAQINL
# Summary of the method: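 Eg5 motor-domain protein ATPase activity read with a Kinase-Glo luminescent ATP kit. IC50 taken from dose–response curves of triplicate data points. Values are means ± SD of three independent experiments.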
# A2780 [2] = assay: Mitotic index in A2780 cells at M phase at 0.1 uM; type: functional, Homo sapiens
# Summary of the method: (§1)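 A2780 cells were treated for 17 h at 0.257 or 0.328 µM, with nocodazole 0.1 µM as positive control and DMSO 0.08% as negative control. Cell-cycle profile (% G1, S, G2+M) and mitotic index (% cells in M phase) were quantified by flow cytometry.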
# A2780 [3] = assay: Cell cycle arrest in A2780 cells by accumulation at G2/M phase at 0.1 uM; type: functional, Homo sapiens; summary of the method: as §1
# A2780 [4] = assay: Cell cycle arrest in A2780 cells by accumulation at S phase at 0.1 uM; type: functional, Homo sapiens; summary of the method: as §1
# A2780 [5] = assay: Cell cycle arrest in A2780 cells by accumulation at G1 phase at 0.1 uM; type: functional, Homo sapiens; summary of the method: as §1
# A2780 [6] = assay: Antiproliferative activity against human A2780 cells; type: functional, cell-based
# Summary of the method: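 A2780 ovarian carcinoma cells were exposed to compound for 72 h. IC50 derived from dose–response curves of triplicate data points, reported as the mean ± SD of three independent experiments.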
# HCT-116 = assay: Antiproliferative activity against human HCT116 cells; type: functional, cell-based
# Summary of the method: (§2)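 Each tumour cell line in the panel was exposed to compound for 72 h, and IC50 was determined after that exposure.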
# A2780 [7] = assay: Cell cycle arrest in A2780 cells by accumulation at S phase at 0.257 uM; type: functional, Homo sapiens; summary of the method: as §1
# SW-620 = assay: Antiproliferative activity against human SW620 cells; type: functional, cell-based; summary of the method: as §2
# CCRF-CEM = assay: Antiproliferative activity against human CCRF-CEM cells; type: functional, cell-based; summary of the method: as §2
# NCI-H446 = assay: Antiproliferative activity against human NCI-H446 cells; type: functional, cell-based; summary of the method: as §2
# PC-3 = assay: Antiproliferative activity against human PC3 cells; type: functional, cell-based; summary of the method: as §2
# A2780 [8] = assay: Cell cycle arrest in A2780 cells by accumulation at G2/M phase at 0.257 uM; type: functional, Homo sapiens; summary of the method: as §1
# A2780 [9] = assay: Cell cycle arrest in A2780 cells by accumulation at G1 phase at 0.257 uM; type: functional, Homo sapiens; summary of the method: as §1
# LNCaP = assay: Antiproliferative activity against human LNCaP cells; type: functional, cell-based; summary of the method: as §2
# MDA-MB-231 = assay: Antiproliferative activity against human MDA-MB-231 cells; type: functional, cell-based; summary of the method: as §2
# DU-145 = assay: Antiproliferative activity against human Du145 cells; type: functional, cell-based; summary of the method: as §2
# A2780 [10] = assay: Antiproliferative activity against human A2780S cells; type: functional, cell-based; summary of the method: as §2
# M109 = assay: Antiproliferative activity against mouse M109 cells; type: functional, cell-based; summary of the method: as §2
# A2780 [11] = assay: Mitotic index in A2780 cells at M phase at 0.328 uM; type: functional, Homo sapiens; summary of the method: as §1
# P388 = assay: Antiproliferative activity against mouse P388 cells; type: functional, cell-based; summary of the method: as §2
# MDA-MB-468 = assay: Antiproliferative activity against human MDA-MB-468 cells; type: functional, cell-based; summary of the method: as §2
# A2780 [12] = assay: Antiproliferative activity against human A2780-TAXR cells; type: functional, cell-based; summary of the method: as §2
# A2780 [13] = assay: Cell cycle arrest in A2780 cells by accumulation at S phase at 0.328 uM; type: functional, Homo sapiens; summary of the method: as §1
# A2780 [14] = assay: Cell cycle arrest in A2780 cells by accumulation at G1 phase at 0.328 uM; type: functional, Homo sapiens; summary of the method: as §1
# A2780 [15] = assay: Mitotic index in A2780 cells at M phase at 0.257 uM; type: functional, Homo sapiens; summary of the method: as §1
# SHP77 = assay: Antiproliferative activity against human SHP77 cells; type: functional, cell-based; summary of the method: as §2
# A2780 [16] = assay: Cell cycle arrest in A2780 cells by accumulation at G2/M phase at 0.328 uM; type: functional, Homo sapiens; summary of the method: as §1
smiles,measurement,setting,value
Cc1ccc2c(c1C)CN(C(=O)N(C)C)CC2c1cccc(C(F)(F)F)c1 (stereo not given),IC50,[1],13.2 µM
CC(=O)N1Cc2c(ccc(C)c2C)C(c2ccccc2)C1 (stereo not given),IC50,[1],17.9 µM
COC(=O)Nc1nc2cc(C(=O)c3cccs3)ccc2[nH]1 [NOCODAZOLE],Activity,A2780 [2],23.7%
same,Activity,A2780 [3],62.1%
same,Activity,A2780 [4],15.7%
same,Activity,A2780 [5],12%
Cc1ccc2c(c1C)CN(C(=O)N(C)C)CC2c1ccc(O)cc1 (stereo not given),IC50,[1],> 25 µM
Cc1ccc2c(c1C)CN(CCN)CC2c1ccccc1 (stereo not given),IC50,A2780 [6],2310 nM
same,IC50,[1],2.27 µM
CN(C)C(=O)N1Cc2ccccc2C(c2cccc(O)c2)C1 (stereo not given),IC50,[1],> 25 µM
Cc1ccc2c(c1)CN(C(=O)N(C)C)CC2c1cccc(O)c1 (stereo not given),IC50,A2780 [6],851 nM
same,IC50,[1],0.595 µM
CN(C)C(=O)N1Cc2c(Cl)cccc2C(c2cccc(O)c2)C1 (stereo not given),IC50,[1],> 25 µM
CN(C)C(=O)N1Cc2cc(Br)ccc2C(c2cccc(O)c2)C1 (stereo not given),IC50,A2780 [6],879 nM
same,IC50,[1],0.808 µM
Cc1ccc2c(c1C)CN(CCCN(C)C)CC2c1ccccc1 (stereo not given),IC50,A2780 [6],3240 nM
same,IC50,[1],8.88 µM
CN(C)C(=O)N1Cc2c(Br)cccc2C(c2cccc(O)c2)C1 (stereo not given),IC50,[1],> 25 µM
Cc1ccc2c(c1C)CN(CCc1ccccc1)CC2c1ccccc1 (stereo not given),IC50,[1],> 25 µM
Cc1ccc2c(c1C)CN(CCCCN(C)C)CC2c1ccccc1 (stereo not given),IC50,A2780 [6],1860 nM
same,IC50,[1],5.36 µM
Cc1ccc2c(c1C)CN(C(=O)N1CCOCC1)CC2c1ccccc1 (stereo not given),IC50,[1],22.3 µM
Cc1ccc2c(c1C)CN(CCCCN)CC2c1ccccc1 (stereo not given),IC50,A2780 [6],2370 nM
same,IC50,[1],4.65 µM
CCOC(=O)N1Cc2c(ccc(C)c2C)C(c2ccccc2)C1 (stereo not given),IC50,[1],> 25 µM
Cc1ccc2c(c1C)CN(C(=O)N(C)C)CC2c1cccc(O)c1 (stereo not given),IC50,A2780 [6],376 nM
same,IC50,[1],0.306 µM
CN(C)C(=O)N1Cc2c(ccc(Cl)c2Cl)C(c2cccc(O)c2)C1 (stereo not given),IC50,A2780 [6],3440 nM
same,IC50,[1],1.27 µM
CN(C)C(=O)N1Cc2c(ccc3c2OCC3)C(c2cccc(O)c2)C1 (stereo not given),IC50,A2780 [6],235 nM
same,IC50,[1],0.639 µM
Cc1ccc2c(c1C)CN(CCCN)CC2c1ccccc1 (stereo not given),IC50,A2780 [6],2420 nM
same,IC50,[1],3.06 µM
COC(=O)N1Cc2c(ccc(C)c2C)C(c2ccccc2)C1 (stereo not given),IC50,[1],14.4 µM
Cc1ccc2c(c1C)CN(C(C)C)CC2c1ccccc1 (stereo not given),IC50,A2780 [6],6280 nM
same,IC50,[1],11 µM
Cc1ccc2c(c1C)CN(C(=O)N(C)CCCN(C)C)CC2c1ccccc1 (stereo not given),IC50,A2780 [6],1210 nM
same,IC50,[1],5.44 µM
Cc1cccc2c1CN(C(=O)N(C)C)CC2c1cccc(O)c1 (stereo not given),IC50,A2780 [6],2050 nM
same,IC50,[1],4.71 µM
CNC(=O)N1Cc2c(ccc(C)c2C)C(c2ccccc2)C1 (stereo not given),IC50,[1],> 25 µM
Cc1ccc2c(c1C)CNCC2c1ccccc1 (stereo not given),IC50,A2780 [6],9040 nM
same,IC50,[1],8.33 µM
Cc1ccc2c(c1C)CN(C(N)=O)CC2c1ccccc1 (stereo not given),IC50,[1],> 25 µM
Cc1ccc2c(c1C)CN(C(=O)N(C)C)C[C@@H]2c1cccc(O)c1,IC50,HCT-116,259 nM
same,Activity,A2780 [7],11.8%
same,IC50,SW-620,466 nM
same,IC50,CCRF-CEM,282 nM
same,IC50,NCI-H446,360 nM
same,IC50,A2780 [6],234 nM
same,IC50,PC-3,223 nM
same,Activity,A2780 [8],73.2%
same,Activity,A2780 [9],9.1%
same,IC50,LNCaP,807 nM
same,IC50,MDA-MB-231,480 nM
same,IC50,DU-145,484 nM
same,IC50,A2780 [10],267 nM
same,IC50,M109,259 nM
same,Activity,A2780 [11],52.2%
same,IC50,P388,460 nM
same,IC50,MDA-MB-468,350 nM
same,IC50,A2780 [12],215 nM
same,Activity,A2780 [13],5.9%
same,Activity,A2780 [14],3.1%
same,Activity,A2780 [15],39.3%
same,IC50,SHP77,261 nM
same,Activity,A2780 [16],84%
Cc1ccc2c(c1C)CN(S(C)(=O)=O)CC2c1ccccc1 (stereo not given),IC50,[1],> 25 µM
COc1ccc2c(c1OC)CN(C(=O)N(C)C)CC2c1cccc(O)c1 (stereo not given),IC50,A2780 [6],2920 nM
same,IC50,[1],12.8 µM
Cc1ccc2c(c1C)CN(CCn1cccc1)CC2c1ccccc1 (stereo not given),IC50,[1],> 25 µM
Cc1ccc2c(c1C)CN(C)CC2c1ccccc1 (stereo not given),IC50,A2780 [6],7300 nM
same,IC50,[1],18.4 µM
COc1cccc2c1CN(C(=O)N(C)C)CC2c1cccc(O)c1 (stereo not given),IC50,A2780 [6],332 nM
same,IC50,[1],1.78 µM
CN(C)C(=O)N1Cc2cc(Cl)ccc2C(c2cccc(O)c2)C1 (stereo not given),IC50,A2780 [6],1190 nM
same,IC50,[1],2.49 µM
COc1ccc2c(c1)CN(C(=O)N(C)C)CC2c1cccc(O)c1 (stereo not given),IC50,A2780 [6],402 nM
same,IC50,[1],0.617 µM
Cc1ccc2c(c1C)CN(C(=O)N(C)C)CC2c1ccccc1 (stereo not given),IC50,A2780 [6],1200 nM
same,IC50,[1],2.75 µM
Cc1ccc2c(c1C)CN(C(=O)N(C)C)CC2c1cccc(Cl)c1 (stereo not given),IC50,A2780 [6],3020 nM
same,IC50,[1],3.48 µM
CN(C)C(=O)N1Cc2cc(I)ccc2C(c2cccc(O)c2)C1 (stereo not given),IC50,A2780 [6],363 nM
same,IC50,[1],0.317 µM
CN(C)C(=O)N1Cc2c(F)cccc2C(c2cccc(O)c2)C1 (stereo not given),IC50,[1],> 25 µM
CN(C)C(=O)N1Cc2cc(F)ccc2C(c2cccc(O)c2)C1 (stereo not given),IC50,[1],> 25 µM
Cc1ccc2c(c1C)CN(C(=O)N1CCCCC1)CC2c1ccccc1 (stereo not given),IC50,A2780 [6],2830 nM
same,IC50,[1],12.8 µM
CCN1Cc2c(ccc(C)c2C)C(c2ccccc2)C1 (stereo not given),IC50,A2780 [6],5300 nM
same,IC50,[1],25.2 µM
Cc1ccc2c(c1C)CN(C(=O)c1ccccc1)CC2c1ccccc1 (stereo not given),IC50,A2780 [6],7770 nM
same,IC50,[1],16.4 µM
CCc1cccc2c1CN(C(=O)N(C)C)CC2c1cccc(O)c1 (stereo not given),IC50,A2780 [6],186 nM
same,IC50,[1],0.344 µM
